{"source": "ChEMBL document CHEMBL1154548", "about": "“Synthesis and initial evaluation of novel, non-peptidic antagonists of the alpha(v)-integrins alpha(v)beta(3) and alpha(v)beta(5)” (Bioorg Med Chem Lett, 2009)", "key": {"[1]": {"target": "Integrin alpha-V/beta-3 (Homo sapiens, UniProt P05106+P06756)", "sequence (P05106 27-788 limits assumed)": "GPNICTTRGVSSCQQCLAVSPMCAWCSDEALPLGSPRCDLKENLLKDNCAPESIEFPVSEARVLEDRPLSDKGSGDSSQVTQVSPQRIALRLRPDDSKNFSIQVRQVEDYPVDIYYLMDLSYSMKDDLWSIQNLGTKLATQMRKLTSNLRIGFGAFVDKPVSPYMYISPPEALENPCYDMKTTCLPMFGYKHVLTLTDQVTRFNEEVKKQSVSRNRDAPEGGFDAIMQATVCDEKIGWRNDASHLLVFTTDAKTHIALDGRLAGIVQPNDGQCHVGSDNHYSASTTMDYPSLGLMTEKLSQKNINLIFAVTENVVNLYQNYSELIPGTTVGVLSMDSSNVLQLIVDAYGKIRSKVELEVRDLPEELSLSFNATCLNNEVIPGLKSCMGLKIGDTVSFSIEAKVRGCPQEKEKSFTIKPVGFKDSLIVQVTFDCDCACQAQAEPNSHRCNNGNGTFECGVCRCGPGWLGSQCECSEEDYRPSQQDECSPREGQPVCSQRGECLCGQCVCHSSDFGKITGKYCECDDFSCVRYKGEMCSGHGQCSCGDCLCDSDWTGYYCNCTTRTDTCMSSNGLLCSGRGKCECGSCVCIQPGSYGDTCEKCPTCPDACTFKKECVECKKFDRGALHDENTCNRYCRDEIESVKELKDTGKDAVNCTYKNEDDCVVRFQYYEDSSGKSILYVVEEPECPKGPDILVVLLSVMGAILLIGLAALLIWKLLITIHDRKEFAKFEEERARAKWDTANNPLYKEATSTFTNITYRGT", "sequence (P06756 31-889 limits assumed)": "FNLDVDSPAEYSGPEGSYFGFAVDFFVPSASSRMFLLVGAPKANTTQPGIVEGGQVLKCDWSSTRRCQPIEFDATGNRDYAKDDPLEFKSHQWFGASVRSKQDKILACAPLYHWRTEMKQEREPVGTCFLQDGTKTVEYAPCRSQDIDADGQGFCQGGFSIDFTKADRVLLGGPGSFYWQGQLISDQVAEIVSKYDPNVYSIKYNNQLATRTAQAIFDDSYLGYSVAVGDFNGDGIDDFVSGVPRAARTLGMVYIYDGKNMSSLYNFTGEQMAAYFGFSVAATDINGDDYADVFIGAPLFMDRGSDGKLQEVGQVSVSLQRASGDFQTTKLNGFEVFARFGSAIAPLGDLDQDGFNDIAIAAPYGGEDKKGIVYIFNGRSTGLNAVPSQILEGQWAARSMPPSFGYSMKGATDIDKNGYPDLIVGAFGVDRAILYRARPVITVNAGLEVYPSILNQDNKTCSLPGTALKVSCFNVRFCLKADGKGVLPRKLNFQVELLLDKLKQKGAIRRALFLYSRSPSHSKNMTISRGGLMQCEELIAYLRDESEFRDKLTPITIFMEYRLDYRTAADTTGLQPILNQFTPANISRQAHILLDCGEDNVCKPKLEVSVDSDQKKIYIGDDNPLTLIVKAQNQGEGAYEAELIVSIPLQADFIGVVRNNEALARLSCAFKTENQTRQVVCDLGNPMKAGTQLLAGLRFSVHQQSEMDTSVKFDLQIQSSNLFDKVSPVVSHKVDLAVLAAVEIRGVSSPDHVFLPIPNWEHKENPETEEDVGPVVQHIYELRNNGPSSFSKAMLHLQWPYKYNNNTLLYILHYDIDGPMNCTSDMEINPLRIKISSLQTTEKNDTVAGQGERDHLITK", "sequence (P06756 891-1048 limits assumed)": "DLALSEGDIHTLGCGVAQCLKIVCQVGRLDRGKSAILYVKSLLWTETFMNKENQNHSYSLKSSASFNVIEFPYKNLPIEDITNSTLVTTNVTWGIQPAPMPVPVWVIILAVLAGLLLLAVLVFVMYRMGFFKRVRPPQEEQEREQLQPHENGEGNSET", "test": "Binding affinity to human integrin alphavbeta3 receptor by TRF assay", "how_it_was_run": "(§1)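 Wells were coated with αvβ3 or αvβ5 overnight at 4 °C in buffer A (50 mM Tris–HCl pH 7.4, 100 mM NaCl, 1 mM each MgCl₂, CaCl₂, MnCl₂), then blocked with 1% BSA for 1 h at RT. Compound and 20 nM Eu³⁺-vitronectin in buffer A plus DTPA and 0.05% BSA were added for 1 h at RT. Wells were washed, enhancement solution was added for 10 min with shaking, and time-resolved fluorescence was read.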"}, "[2]": {"target": "Integrin alpha-V (Homo sapiens, UniProt P06756+P18084)", "sequence (P06756 whole entry, one chain of several)": "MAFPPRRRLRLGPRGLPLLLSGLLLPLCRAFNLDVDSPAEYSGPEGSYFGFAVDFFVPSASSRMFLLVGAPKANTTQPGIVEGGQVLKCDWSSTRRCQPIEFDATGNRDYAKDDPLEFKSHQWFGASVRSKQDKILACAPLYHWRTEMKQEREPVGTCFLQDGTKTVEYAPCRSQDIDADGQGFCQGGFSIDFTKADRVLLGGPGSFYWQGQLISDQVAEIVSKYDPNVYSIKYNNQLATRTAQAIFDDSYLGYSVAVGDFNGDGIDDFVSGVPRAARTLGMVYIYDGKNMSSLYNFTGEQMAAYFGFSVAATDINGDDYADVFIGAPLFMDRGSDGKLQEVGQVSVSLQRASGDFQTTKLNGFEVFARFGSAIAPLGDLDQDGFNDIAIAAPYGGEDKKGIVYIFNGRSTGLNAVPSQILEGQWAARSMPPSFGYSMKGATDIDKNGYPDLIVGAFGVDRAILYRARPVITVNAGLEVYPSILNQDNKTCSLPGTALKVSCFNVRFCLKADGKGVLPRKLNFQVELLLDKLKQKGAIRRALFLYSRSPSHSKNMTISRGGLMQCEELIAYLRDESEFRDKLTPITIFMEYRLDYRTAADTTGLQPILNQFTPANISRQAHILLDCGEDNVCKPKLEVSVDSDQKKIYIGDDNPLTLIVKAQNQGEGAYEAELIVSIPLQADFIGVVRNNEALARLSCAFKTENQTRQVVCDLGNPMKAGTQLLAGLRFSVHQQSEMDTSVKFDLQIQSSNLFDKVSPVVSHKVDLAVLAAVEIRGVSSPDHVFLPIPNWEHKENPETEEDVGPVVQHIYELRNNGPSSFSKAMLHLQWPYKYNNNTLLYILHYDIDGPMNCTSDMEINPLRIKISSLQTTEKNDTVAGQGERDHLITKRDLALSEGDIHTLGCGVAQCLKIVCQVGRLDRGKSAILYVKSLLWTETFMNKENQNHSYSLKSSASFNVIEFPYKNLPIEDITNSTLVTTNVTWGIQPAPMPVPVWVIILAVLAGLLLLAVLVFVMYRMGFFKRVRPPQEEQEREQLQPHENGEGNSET", "test": "Binding affinity to human integrin alphavbeta5 receptor by TRF assay", "how_it_was_run": "as §1"}, "[3]": {"target": "Integrin alpha-IIb/beta-3 (Homo sapiens, UniProt P05106+P08514)", "sequence (P05106 27-788 limits assumed)": "as the sequence (P05106 27-788 limits assumed) above", "sequence (P08514 32-887 limits assumed)": "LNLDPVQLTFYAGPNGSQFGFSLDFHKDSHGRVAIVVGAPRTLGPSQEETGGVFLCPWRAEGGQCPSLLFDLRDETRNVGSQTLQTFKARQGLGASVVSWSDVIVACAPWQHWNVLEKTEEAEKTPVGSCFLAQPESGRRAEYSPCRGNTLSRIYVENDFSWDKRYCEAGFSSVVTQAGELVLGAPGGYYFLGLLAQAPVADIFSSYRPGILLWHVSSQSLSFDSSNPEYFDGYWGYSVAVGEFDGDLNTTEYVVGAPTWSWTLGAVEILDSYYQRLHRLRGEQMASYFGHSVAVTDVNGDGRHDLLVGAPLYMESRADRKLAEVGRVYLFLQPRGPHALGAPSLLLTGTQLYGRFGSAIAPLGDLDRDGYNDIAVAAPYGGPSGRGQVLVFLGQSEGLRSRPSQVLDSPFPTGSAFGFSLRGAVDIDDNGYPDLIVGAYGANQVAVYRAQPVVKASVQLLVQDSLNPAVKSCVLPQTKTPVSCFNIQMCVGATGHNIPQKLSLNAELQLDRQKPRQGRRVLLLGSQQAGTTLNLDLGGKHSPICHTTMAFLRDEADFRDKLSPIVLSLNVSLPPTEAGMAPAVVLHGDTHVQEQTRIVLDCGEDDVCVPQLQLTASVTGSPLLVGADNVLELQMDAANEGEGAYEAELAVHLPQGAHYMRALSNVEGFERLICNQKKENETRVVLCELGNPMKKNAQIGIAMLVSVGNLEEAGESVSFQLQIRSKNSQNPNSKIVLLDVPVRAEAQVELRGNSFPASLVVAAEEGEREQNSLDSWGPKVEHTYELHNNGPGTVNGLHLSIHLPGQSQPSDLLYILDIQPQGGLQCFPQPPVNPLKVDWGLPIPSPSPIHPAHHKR", "sequence (P08514 891-1039 limits assumed)": "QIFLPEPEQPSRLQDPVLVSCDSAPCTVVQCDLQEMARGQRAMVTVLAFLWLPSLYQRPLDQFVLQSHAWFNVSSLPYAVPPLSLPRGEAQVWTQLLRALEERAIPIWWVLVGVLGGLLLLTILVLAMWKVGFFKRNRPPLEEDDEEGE", "test": "Binding affinity to human integrin […] receptor by TRF assay", "assay_type": "protein-complex assay", "how_it_was_run": "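Purified αIIbβ3 coated overnight at 4 °C in buffer A (50 mM Tris–HCl pH 7.4, 100 mM NaCl, 1 mM each MgCl₂, CaCl₂, MnCl₂), then blocked with 1% BSA for 1 h at RT. Compound plus 20 nM Eu³⁺-fibrinogen in buffer A with DTPA and 0.05% BSA, 1 h at RT. After washing, enhancement solution was added for 10 min with shaking and time-resolved fluorescence was read.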"}, "[4]": {"tested_on": "HUVEC", "test": "Inhibition of FGF-induced HUVEC proliferation after 48 hrs", "assay_type": "functional, cell-based", "details": "Homo sapiens", "how_it_was_run": "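HUVEC were seeded at 1000 cells/well in complete EBM-2 and cultured 24 h at 37 °C with 5% CO₂. Medium was replaced with EBM-2 containing 2% FBS, 3 ng/mL FGF and compound, and cells were grown a further 48 h. Cells were fixed in glutaraldehyde, stained with crystal violet, destained in acetic acid and read by absorbance at 595. Means of two experiments with SD.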"}, "[5]": {"tested_on": "HUVEC", "test": "Inhibition of VEGF-induced HUVEC proliferation after 48 hrs", "assay_type": "functional, cell-based", "details": "Homo sapiens"}, "[6]": {"tested_on": "HUVEC", "test": "Inhibition of HUVEC migration after 4 hrs", "assay_type": "functional, cell-based", "details": "Homo sapiens", "how_it_was_run": "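Boyden-chamber filters were coated with vitronectin in HEPES/NaCl/divalent-cation buffer for 1 h at 37 °C, then blocked with 2% BSA for 1 h. HUVEC were added to the upper chamber at 20,000/well in migration buffer with or without compound and incubated 4 h at 37 °C. Non-migrated cells were removed; migrated cells were fixed, stained with crystal violet, photographed and quantified. Means of two experiments with SD.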"}, "[7]": {"test": "Apparent permeability across human Caco-2 cells", "assay_type": "ADME, cell-based"}}, "data": [{"molecule": "Cn1c(N)nc2c(Oc3ccc(C(=O)NCCC(=O)O)cc3)cccc21", "values": [{"measurement": "IC50", "setting": "[1]", "result": 230, "unit": "nM"}, {"measurement": "IC50", "setting": "[2]", "result": 2050, "unit": "nM"}]}, {"molecule": "O=C(O)CCN1CCc2cc(Oc3cccc4c3nc3n4CCCN3)ccc2C1=O", "values": [{"measurement": "IC50", "setting": "[1]", "result": 7, "unit": "nM"}, {"measurement": "IC50", "setting": "[3]", "result": 6300, "unit": "nM"}, {"measurement": "IC50", "setting": "[2]", "result": 310, "unit": "nM"}]}, {"molecule": "CC(C)[C@@H]1NC(=O)[C@@H](Cc2ccccc2)NC(=O)[C@H](CC(=O)O)NC(=O)CNC(=O)[C@H](CCCN=C(N)N)NC1=O", "note": "[CYCLORGDFV]", "values": [{"measurement": "IC50", "setting": "[4]", "result": 3100, "unit": "nM"}, {"measurement": "IC50", "setting": "[5]", "result": 4500, "unit": "nM"}, {"measurement": "IC50", "setting": "[6]", "result": 530, "unit": "nM"}]}, {"molecule": "O=C(O)CC(c1ccc2c(c1)OCO2)N1CCc2cc(Oc3cccc4c3nc3n4CCCN3)ccc2C1=O", "note": "(stereo not given)", "values": [{"measurement": "IC50", "setting": "[1]", "result": 2, "unit": "nM"}, {"measurement": "IC50", "setting": "[3]", "result": 167, "unit": "nM"}, {"measurement": "IC50", "setting": "[4]", "result": 2900, "unit": "nM"}, {"measurement": "IC50", "setting": "[5]", "result": 1100, "unit": "nM"}, {"measurement": "IC50", "setting": "[6]", "result": 40, "unit": "nM"}, {"measurement": "Papp", "setting": "[7]", "result": 8.96, "unit": "×10⁻⁶ cm/s"}, {"measurement": "IC50", "setting": "[2]", "result": 14, "unit": "nM"}]}, {"molecule": "O=C(O)CC(c1cccnc1)N1CCc2cc(Oc3cccc4c3nc3n4CCCN3)ccc2C1=O", "note": "(stereo not given)", "values": [{"measurement": "IC50", "setting": "[1]", "result": 1, "unit": "nM"}, {"measurement": "IC50", "setting": "[3]", "result": 323, "unit": "nM"}, {"measurement": "IC50", "setting": "[4]", "result": 1100, "unit": "nM"}, {"measurement": "IC50", "setting": "[5]", "result": 4300, "unit": "nM"}, {"measurement": "IC50", "setting": "[6]", "result": 37, "unit": "nM"}, {"measurement": "IC50", "setting": "[2]", "result": 5, "unit": "nM"}]}, {"molecule": "Cn1c(N)nc2c(Oc3ccc4c(c3)CCN(CCC(=O)O)C4=O)cccc21", "values": [{"measurement": "IC50", "setting": "[1]", "result": 39, "unit": "nM"}, {"measurement": "IC50", "setting": "[3]", "result": "> 10000", "unit": "nM"}, {"measurement": "IC50", "setting": "[2]", "result": 600, "unit": "nM"}]}, {"molecule": "Cn1c(N)nc2c(Oc3ccc4c(c3)CCCN(CCC(=O)O)C4=O)cccc21", "values": [{"measurement": "IC50", "setting": "[1]", "result": 370, "unit": "nM"}, {"measurement": "IC50", "setting": "[3]", "result": "> 10000", "unit": "nM"}, {"measurement": "IC50", "setting": "[2]", "result": 4300, "unit": "nM"}]}, {"molecule": "Cn1c(N)nc2c(Oc3ccc4c(c3)CN(CCC(=O)O)C4=O)cccc21", "values": [{"measurement": "IC50", "setting": "[1]", "result": 180, "unit": "nM"}, {"measurement": "IC50", "setting": "[3]", "result": "> 10000", "unit": "nM"}, {"measurement": "IC50", "setting": "[2]", "result": 4800, "unit": "nM"}]}]}
